Here are results for six compounds from ChEMBL document CHEMBL1129560, “Nucleoside conjugates. 15. Synthesis and biological activity of anti-HIV nucleoside conjugates of ether and thioether phospholipids” (J Med Chem, 1996).

Data set [1] relates to CCRF-CEM. As to the kind of experiment: Ability to reduce viable cell number on HIV-1-infected CEM cells in vitro. The note with it: Homo sapiens.
The nature of data set [2]: Pharmacokinetic parameter AUC in mice following a single dose intraperitoneal administration of the compound. The note with it: mouse, in vivo, ip.
For data set [3], the system named is CCRF-CEM. As to the kind of experiment: Effective concentration against HIV-1-infected CEM cells in mice administered intraperitoneally. Type of data set: functional, cell-based. The note with it: Homo sapiens, in the assay text read “in vitro” for “in mice administered intraperitoneally”. The essentials:
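Conjugates were given as micellar suspensions made by sonication, in HIV-1-infected CEM cells. EC50 is the concentration protecting infected cells by 50%. IC50 is the concentration reducing viable cell number by 50%.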

The nature of data set [4]: Time taken to decrease plasma concentration to half of its initial concentration after intraperitoneal administration. Type of data set: ADME, organism-based. The note with it: ip. The essentials:
(§1)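 Female NIH-Swiss mice (25–30 g) received one dose of micellar conjugate ip at 394 mg/kg (equivalent to 100 mg/kg parent nucleoside), or the parent at 100 mg/kg ip. An iv arm gave 205 mg/kg conjugate or 50 mg/kg parent. Three mice were taken per time point up to 24 h. Serum nucleoside was measured by HPLC-UV at 260 nm. Analysis was noncompartmental, with t1/2 = 0.693/λz.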

Data set [5] is described as follows: Time taken to decrease plasma concentration to half of its initial concentration after iv administration. Format: ADME, organism-based.
Data set [6] in a line: Time taken to decrease plasma concentration to half of its initial concentration after ip administration. Type of data set: ADME, organism-based. In short, it runs like this:
as §1

What is called IC50 is the concentration needed to halve the response being measured. A low value points to higher potency. A word on the AUC: it is the area under the concentration-time curve, a measure of exposure. A low value points to low exposure. By EC50 is commonly meant the concentration giving half of the maximal effect. Broadly, the half-life is how long it takes for the measured level to halve. Low readings indicate fast loss, high ones slow loss. `CCCCCCCCCCCCCCCCCCSCC(COP(=O)([O-])OP(=O)([O-])OC[C@H]1O[C@@H](n2cc(C)c(=O)[nH]c2=O)C[C@@H]1N=[N+]=[N-])OC(=O)CCCCCCCCCCCCCCC.[Na+].[Na+]` (some centres not stated) returned an IC50 in data set [1] of 120 µM. Further, the AUC in data set [2] was found to be 25.8 µg·h/mL. In data set [3], this compound showed an EC50 of under 0.58 µM. Also, the half-life in data set [4] was 5.69 h.
With `CCCCCCCCCCCCCCCCCCSCC(COP(=O)(O)OP(=O)(O)OC[C@@H]1CC[C@H](n2ccc(N)nc2=O)O1)OC(=O)CCCCCCCCCCCCCCC` (some centres not stated), the IC50 in data set [1] amounted to 2800 µM. In data set [3], this compound came in with an EC50 of 130 µM.
With `CCCCCCCCCCCCCCCCCCSCC(COP(=O)([O-])OP(=O)([O-])OC[C@H]1O[C@@H](n2ccc(=O)[nH]c2=O)C[C@@H]1N=[N+]=[N-])OC(=O)CCCCCCCCCCCCCCC.[Na+].[Na+]` (some centres not stated), inhibition in data set [1] was half-maximal at 380 µM (IC50). Moreover, in data set [5], the half-life is 6.5 h. Moreover, the EC50 in data set [3] amounted to 17 µM.
`CCCCCCCCCCCCCCCC(=O)OC(COCCCCCCCCCCCCCC)COP(=O)(O)OP(=O)(O)OC[C@H]1O[C@@H](n2cc(C)c(=O)[nH]c2=O)C[C@@H]1N=[N+]=[N-]` (some centres not stated) showed an IC50 in data set [1] of 14000 µM. The same compound showed an EC50 in data set [3] of 57 µM.
Compound `[N-]=[N+]=N[C@H]1C[C@H](n2ccc(=O)[nH]c2=O)O[C@@H]1CO` [NAVURIDINE] displayed an area under the curve (AUC) in data set [2] of 42.3 µg·h/mL. In data set [5], this compound had a half-life of 0.89 h.
Turning to `Cc1cn([C@H]2C[C@H](N=[N+]=[N-])[C@@H](CO)O2)c(=O)[nH]c1=O` [ZIDOVUDINE], the concentration for half-maximal inhibition (IC50) in data set [1] amounted to 191 µM. Further, the exposure (AUC) in data set [2] came to 175 µg·h/mL. This compound had a half-life in data set [6] of 0.28 h. In data set [3], a half-maximal response (EC50) required 0.186 µM.
